# Assay results taken from ChEMBL document CHEMBL1671718, “Anti-Pseudomonas activity of frog skin antimicrobial peptides in a Caenorhabditis elegans infection model: a plausible mode of action in vitro and in vivo” (Antimicrob Agents Chemother, 2010).
# The source made the active and inactive calls. The calls are words filed in the database; no cut-off is given here. Where a SMILES comes first, the peptide text is derived from it.
# Tests used:
# Pseudomonas aeruginosa [1] = assay: Antibacterial activity against multidrug-resistant Pseudomonas aeruginosa clinical isolate by broth microdilution method; assay type: functional
# Method in brief: (§1)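 Adapted CLSI broth microdilution in Mueller-Hinton broth; mid-log bacteria at 2 × 10^6 CFU/ml mixed 1:1 with peptide dilutions (2-fold series from 20% ethanol stocks, 1–64 μM). Growth read by absorbance at 595 nm after 18–20 h at 37°C; MIC = lowest concentration giving 100% growth inhibition.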
# Pseudomonas aeruginosa [2] = assay: Bactericidal activity against multidrug-resistant Pseudomonas aeruginosa clinical isolate assessed as concentration required for >= 3 log10 CFU/ml reduction in viable bacteria in Mueller-Hinton broth after 90 mins; assay type: functional; details: 1.5 h
# Method in brief: (§2)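 Exponential-phase bacteria resuspended at 1 × 10^7 CFU/ml in MHB or PBS; 10 μl incubated with 2-fold peptide dilutions (2–64 μM) in 100 μl, 37°C, 90 min, then plated on LB agar and counted after overnight growth. Value = concentration giving ≥3 log10 CFU/ml reduction. Solvent control 0.6% ethanol.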
# Pseudomonas aeruginosa [3] = assay: Bactericidal activity against multidrug-resistant Pseudomonas aeruginosa clinical isolate assessed as concentration required for >= 3 log10 CFU/ml reduction in viable bacteria in phosphate-buffer saline containing 150 mM sodium salt after 90 mins; assay type: functional; details: 1.5 h; method in brief: as §2
# [4] = Toxicity in human RBC assessed as hemolytic activity at 64 uM; assay type: cell-based, Erythrocyte; details: red blood cells, read-out: Activity
# Pseudomonas aeruginosa [5] = assay: Antibacterial activity against multidrug-resistant Pseudomonas aeruginosa clinical isolate infected in Caenorhabditis elegans assessed as worm survival at 0.01 nM after 48 hrs; assay type: functional, organism-based
# [6] = Toxicity in human RBC assessed as hemolytic activity <32 to 64 uM; assay type: cell-based; details: erythrocyte
# Pseudomonas aeruginosa [7] = assay: Antibacterial activity against multidrug-resistant Pseudomonas aeruginosa clinical isolate assessed as reduction in viable bacterial count at MIC after 5 mins by time-kill analysis; assay type: functional
# Method in brief: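 Bacteria grown in MHB at 37°C, diluted into PBS (about 1 × 10^5 CFU in 100 μl), incubated at 37°C with peptide at its MIC; 10 μl samples taken at intervals, diluted in MHB, plated on LB agar, CFU counted after overnight growth. Controls untreated or 0.6% ethanol solvent; three independent experiments, mean ± SD.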
# [8] = Toxicity in human RBC assessed as hemolytic activity upto 64 uM; assay type: cell-based; details: erythrocyte
# Method in brief: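 Fresh erythrocytes from healthy human donors, washed three times in 0.9% NaCl, used as a 5% (vol/vol) final suspension. Peptides were dissolved in 20% ethanol and tested at 2 to 64 μM, with agitation at 37°C for 40 min. Hemoglobin release was read as supernatant absorbance at 540 nm. The blank was solvent at 0.6% final; hypotonic lysis gave 100%.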
# Pseudomonas aeruginosa [9] = assay: Antibacterial activity against multidrug-resistant Pseudomonas aeruginosa clinical isolate infected in Caenorhabditis elegans assessed as increase in worm survival at 0.3 nM after 40 hrs relative untreated control; assay type: functional
# Method in brief: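 N2 young adults infected 6 h at 25°C on modified NGM lawns of clinical isolate, washed in M9, 15 worms/well in 50 μl S medium with E. coli OP50 plus peptide (0.3 or 0.01 nM depending on peptide); 40 h at 25°C. Dead = no movement or muscle tone; at least three experiments, mean ± SD.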
# Pseudomonas aeruginosa [10] = assay: Antibacterial activity against multidrug-resistant Pseudomonas aeruginosa clinical isolate infected in Caenorhabditis elegans assessed as reduction in viable bacterial count in intestinal lumen after 24 hrs by agar plate assay relative to untreated worm; assay type: functional
# Method in brief: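 Worms infected 6 h, then on OP50 NGM plates with 0.5 nM peptide added. Before and after 1 day, 10 worms per replicate washed three times in M9 with 20 μg/ml gentamicin, lysed in M9–1% Triton X-100, and plated on LB with 100 μg/ml ampicillin; CFU counted after overnight growth at 37°C. At least three experiments.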
# Pseudomonas aeruginosa [11] = assay: Antibacterial activity against multidrug-resistant Pseudomonas aeruginosa clinical isolate infected in Caenorhabditis elegans assessed as increase in worm survival within 6 days agar plate assay relative to untreated worm; assay type: functional
# Method in brief: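 Worms infected 6 h, washed in M9, 15 per 3.5-cm NGM plate with E. coli OP50, moved daily to fresh plates freshly spread with 200 μl of 0.5 nM peptide. Death scored as absence of touch-provoked movement over 6 days versus untreated infected worms; at least three experiments.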
# Pseudomonas aeruginosa [12] = assay: Antibacterial activity against Pseudomonas aeruginosa ATCC 15692 by broth microdilution method; assay type: functional; method in brief: as §1
# Pseudomonas aeruginosa [13] = assay: Antibacterial activity against Pseudomonas aeruginosa ATCC 15692 expressing GFP infected in Caenorhabditis elegans assessed as reduction in viable bacterial count in intestinal lumen after 90 mins by fluorescence microscopy; assay type: functional, organism-based
# Method in brief: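 Nematodes infected 16 h with GFP-expressing ATCC 15692 (plasmid pSMC21, ampicillin-selected), moved to OP50 NGM plates with or without 0.5 nM peptide; after 90 min, gut fluorescence viewed by epifluorescence stereomicroscopy (GFP2 filter, ×60).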
# Pseudomonas aeruginosa [14] = assay: Induction of membrane permeation on multidrug-resistant Pseudomonas aeruginosa clinical isolate infected in Caenorhabditis elegans assessed as increase in membrane permeability assessed as increase in membrane permeability by Sytox green dye influx assay; assay type: functional, organism-based
# Method in brief: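 N2 adults infected 16 h, washed in M9, held about 24 h at 25°C on K medium agar to expand gut bacteria (about 1,000 CFU/worm). 200 worms per well in 300 μl K medium with 1 μM Sytox Green, 5 min in the dark; 10 nM peptide added, fluorescence (485/535 nm) read at 25°C until plateau (about 40 min). Controls: 0.3% ethanol-treated infected worms and uninfected worms; two experiments.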
# Escherichia coli = assay: Induction of membrane permeation on GFP expressing Escherichia coli OP50 infected in Caenorhabditis elegans assessed as increase in membrane permeability assessed as increase in membrane permeability after 16 hrs post dose by Sytox green dye influx assay; assay type: functional, organism-based
# [15] = Toxicity in human RBC assessed as hemolytic activity at 32 uM; assay type: cell-based, Erythrocyte; details: red blood cells, read-out: Activity
# Caenorhabditis elegans = assay: Toxicity in multidrug-resistant Pseudomonas aeruginosa clinical isolate infected Caenorhabditis elegans induction of worm mortality at >0.01 nM after 48 hrs; assay type: organism-based; details: in vivo
Compound,MIC (Pseudomonas aeruginosa [1]) [µM],MIC (Pseudomonas aeruginosa [2]) [µM],MIC (Pseudomonas aeruginosa [3]) [µM],hemolysis at 64 µM [4] [%],Activity (Pseudomonas aeruginosa [5]),Activity [6],CFU/ml (Pseudomonas aeruginosa [7]),Activity [8],fold change (FC) (Pseudomonas aeruginosa [9]),fold change (FC) (Pseudomonas aeruginosa [10]),fold change (FC) (Pseudomonas aeruginosa [11]),MIC (Pseudomonas aeruginosa [12]) [µM],Activity (Pseudomonas aeruginosa [13]),Activity (Pseudomonas aeruginosa [14]),Activity (Escherichia coli),hemolysis at 32 µM [15] [%],Activity (Pseudomonas aeruginosa [10]),Activity (Caenorhabditis elegans)
CC[C@H](C)[C@H](NC(=O)CNC(=O)[C@H](CO)NC(=O)[C@H](CC(C)C)NC(=O)[C@@H](NC(=O)[C@H](CCCCN)NC(=O)CNC(=O)[C@@H](NC(=O)[C@H](CC(C)C)NC(=O)[C@@H]1CCCN1C(=O)[C@H](CC(C)C)NC(=O)[C@@H](N)Cc1ccccc1)[C@@H](C)CC)C(C)C)C(=O)N[C@@H](CC(C)C)C(N)=O (H-FLPLIGKVLSGIL-NH2),> 64,> 64,> 64,12,inactive,Non-toxic,–,–,–,–,–,–,–,–,–,–,–,–
CC[C@H](C)[C@H](NC(=O)CN)C(=O)N[C@@H](Cc1ccccc1)C(=O)N[C@@H](CO)C(=O)N[C@@H](CCCCN)C(=O)N[C@@H](CC(C)C)C(=O)N[C@@H](C)C(=O)NCC(=O)N[C@@H](CCCCN)C(=O)N[C@@H](CCCCN)C(=O)N[C@H](C(=O)N[C@@H](CCCCN)C(=O)N[C@@H](CC(N)=O)C(=O)N[C@@H](CC(C)C)C(=O)N[C@@H](CC(C)C)C(=O)N[C@H](C(=O)N[C@@H](CO)C(=O)NCC(=O)N[C@@H](CC(C)C)C(=O)N[C@@H](CCCCN)C(=O)NCC(N)=O)[C@@H](C)CC)[C@@H](C)CC (H-GIFSKLAGKKIKNLLISGLKG-NH2),4,16,4,–,inactive,–,998000,Non-toxic,–,–,–,–,–,–,–,–,–,–
CC[C@H](C)[C@H](NC(=O)CN)C(=O)N[C@@H](Cc1ccccc1)C(=O)N[C@@H](CO)C(=O)N[C@@H](CCCCN)C(=O)N[C@@H](CC(C)C)C(=O)N[C@@H](C)C(=O)NCC(=O)N[C@@H](CCCCN)C(=O)N[C@@H](CCCCN)C(=O)N[C@@H](CC(C)C)C(=O)N[C@@H](CCCCN)C(=O)N[C@@H](CC(N)=O)C(=O)N[C@@H](CC(C)C)C(=O)N[C@@H](CC(C)C)C(=O)N[C@H](C(=O)N[C@@H](CO)C(=O)NCC(N)=O)[C@@H](C)CC (H-GIFSKLAGKKLKNLLISG-NH2),8,64,16,–,inactive,–,950000,Non-toxic,4,5,2,8,Active,Active,inactive,–,–,–
CC[C@H](C)[C@H](NC(=O)[C@@H]1CCCN1C(=O)[C@H](CC(C)C)NC(=O)[C@@H](N)CC(C)C)C(=O)N[C@H](C(=O)NCC(=O)N[C@@H](CC(N)=O)C(=O)N[C@@H](CC(C)C)C(=O)N[C@@H](CC(C)C)C(=O)N[C@@H](CCCCN)C(=O)N[C@@H](CO)C(=O)N[C@@H](CC(C)C)C(=O)N[C@@H](CC(C)C)C(N)=O)C(C)C (H-LLPIVGNLLKSLL-NH2),> 64,> 64,> 64,–,inactive,Non-toxic,–,–,4,–,–,> 64,Active,–,–,5,Active,–
CC[C@H](C)[C@H](NC(=O)[C@H](CCCNC(=N)N)NC(=O)CNC(=O)[C@H](CC(C)C)NC(=O)[C@H](Cc1ccccc1)NC(=O)[C@H](CCCCN)NC(=O)[C@H](CO)NC(=O)[C@H](Cc1ccccc1)NC(=O)[C@H](Cc1c[nH]c2ccccc12)NC(=O)[C@H](CCC(N)=O)NC(=O)[C@@H](NC(=O)[C@@H](N)Cc1ccccc1)C(C)C)C(=O)N[C@@H](CC(C)C)C(N)=O [TEMPORIN L] (H-FVQWFSKFLGRIL-NH2),64,> 64,16,–,inactive,–,–,–,–,–,–,–,–,–,–,–,–,Toxic
